Assay [1] concerns 1A9. Briefly: Effective dose required for inhibitory activity against 1A9 human tumor cell line. The class given is functional. The conditions noted are these: read-out: ED50 (the source's name). An outline of the steps:
(§1)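 Human tumor lines were grown in RPMI-1640 with 25 mM HEPES, 0.25% sodium bicarbonate, 10% FBS and 100 µg/mL kanamycin. KB-VIN is a vincristine-resistant KB subline, and PTX10 is a 1A9 subline with mutated β-tubulin. Trypsinized cells (1500–7500/well) got compound from DMSO stock for 3 days continuous. Cells were fixed with cold 50% TCA, stained with 0.4% SRB, and read at 562 nm. ED50 is the 50% growth-reduction concentration; not active means ≤5% inhibition at the top concentration.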

Assay [2] concerns HCT-8. Briefly: Effective dose required for inhibitory activity against HCT-8 human tumor cell line. Conditions: read-out: ED50 (the source's name). The class given is functional. An outline of the steps:
as §1

For assay [3], the system named is MCF7. Briefly: Effective dose required for inhibitory activity against MCF-7 human tumor cell line. The class given is functional. The conditions noted are these: read-out: ED50 (the source's name). An outline of the steps:
as §1

The test system of assay [4] is KB. The assay can be described thus: Effective dose required for inhibitory activity against KB human tumor cell line. The class given is functional. Conditions: read-out: ED50 (the source's name). An outline of the steps:
as §1

Assay [5] concerns A549. Briefly: Effective dose required for inhibitory activity against A549 human tumor cell line. The class given is functional. The conditions noted are these: read-out: ED50 (the source's name). An outline of the steps:
as §1

Assay [6] has as its system CAKI-1. The assay can be described thus: Effective dose required for inhibitory activity against CAK1 human tumor cell line. Conditions: read-out: ED50 (the source's name). The class given is functional. An outline of the steps: as §1
The test system of assay [7] is HOS. The assay can be described thus: Effective dose required for inhibitory activity against HOS human tumor cell line. Conditions: read-out: ED50 (the source's name). The class given is functional. An outline of the steps:
as §1

The test system of assay [8] is 1A9/ptx-10. Briefly: Effective dose required for inhibitory activity against PTX10 human tumor cell line. The class given is functional. Conditions: read-out: ED50 (the source's name). An outline of the steps:
as §1

For assay [9], the system named is PC-3. The assay can be described thus: Effective dose required for inhibitory activity against PC-3 human tumor cell line. Conditions: read-out: ED50 (the source's name). The class given is functional. An outline of the steps:
as §1

The test system of assay [10] is SK-MEL-2. The assay can be described thus: Effective dose required for inhibitory activity against SK-MEL-2 human tumor cell line. The class given is functional. The conditions noted are these: read-out: ED50 (the source's name). An outline of the steps:
as §1

Assay [11] has as its system KB. Briefly: Effective dose required for inhibitory activity against KB-VIN human tumor cell line. The class given is functional. The conditions noted are these: read-out: ED50 (the source's name). An outline of the steps:
as §1

The test system of assay [12] is 1A9/ptx-10. Briefly: Percent inhibition against PTX10 human tumor cell line at >10 ug/mL. The class given is functional.
In assay [13] the test system is CAKI-1. Briefly: Effective dose required for inhibitory activity against CAK1 human tumor cell line; Not active. The class given is functional, cell-based. An outline of the steps:
as §1

This is an account of results in ChEMBL document CHEMBL1145845, “Acetogenins as selective inhibitors of the human ovarian 1A9 tumor cell line” (2003).

In brackets after ≈: the same amount, converted by molar mass. Activity calls are given as the source filed them.

On to `CCCCCC[C@H](O)CCC[C@H](O)[C@H]1CC[C@H]([C@H]2CC[C@H]([C@H](O)CCCCCCCCCCCCC3=C[C@H](C)OC3=O)O2)O1` [SQUAMOCIN], for which the EC50 in assay [1] came to 0.00032 µg/mL (≈ 0.000514 µM); in assay [2], 9.8 µg/mL (≈ 15.7 µM); in assay [3] it was 6 µg/mL (≈ 9.63 µM); in [4], 8.1 µg/mL (≈ 13 µM); in [5], 9.3 µg/mL (≈ 14.9 µM); in assay [6], 13.5 µg/mL (≈ 21.7 µM). Further, the EC50 in assay [7] stood at 8.5 µg/mL (≈ 13.6 µM); in assay [8], 7 µg/mL (≈ 11.2 µM); in assay [9] it was 11.1 µg/mL (≈ 17.8 µM); in assay [10], 16.5 µg/mL (≈ 26.5 µM); in assay [11], 12 µg/mL (≈ 19.3 µM).
A word on the Inhibition: it is the drop in the measured response relative to a control, in per cent. High values mean a response far below the control, low ones a response near the control. Consider `CCCCCCCC/C=C\CC[C@H](O)[C@@H]1CC[C@@H]([C@H](O)CCCCC(O)CCCCCC(O)CC2=C[C@H](C)OC2=O)O1` (some centres not stated), for which the Inhibition in [12] is given as 40%. Moreover, the EC50 in assay [1] was 0.93 µg/mL (≈ 1.56 µM); in assay [2] it was 14.4 µg/mL (≈ 24.2 µM); in assay [3] it was 7.6 µg/mL (≈ 12.8 µM); in assay [4], 13 µg/mL (≈ 21.9 µM); in assay [5], 17 µg/mL (≈ 28.6 µM); in assay [6] it was 19 µg/mL (≈ 31.9 µM). Besides, the EC50 was determined as 17 µg/mL (≈ 28.6 µM) in [7], 15.3 µg/mL (≈ 25.7 µM) in [9], 17 µg/mL (≈ 28.6 µM) in [10] and 17.5 µg/mL (≈ 29.4 µM) in assay [11].
As to `CCCCCC(O)C(O)CCCCCC[C@H](O)[C@@H]1CC[C@H](CCCCCCCCCC[C@H](O)CC2=C[C@H](C)OC2=O)O1` (some centres not stated) [MURICIN B], the Inhibition in assay [12] worked out at 26%. Also, the EC50 in assay [1] was 0.52 µg/mL (≈ 0.871 µM); in assay [2] it was > 20 µg/mL; in assay [3], 15.5 µg/mL (≈ 26 µM); in assay [4], > 20 µg/mL; in assay [5], > 20 µg/mL; in assay [7], > 20 µg/mL. Further, the EC50 in [9], in assay [10] and in [11] was > 20 µg/mL each time. Moreover, in [13], the NA result is “inactive”.
For `CC(=O)O[C@H]1C(=O)[C@@]2(C)[C@H]([C@H](OC(=O)c3ccccc3)[C@]3(O)C[C@H](OC(=O)[C@H](O)[C@@H](NC(=O)c4ccccc4)c4ccccc4)C(C)=C1C3(C)C)[C@]1(OC(C)=O)CO[C@@H]1C[C@@H]2O` [PACLITAXEL], the EC50 in assay [1] is 0.002 µg/mL (≈ 0.00234 µM); in assay [2] it was 0.011 µg/mL (≈ 0.0129 µM); in assay [4], 0.001 µg/mL (≈ 0.00117 µM); in assay [5], 0.005 µg/mL (≈ 0.00586 µM); in assay [8], 0.041 µg/mL (≈ 0.048 µM).
In [12], `CCCCCCCCCCCCCC[C@@H](O)[C@H]1CC[C@H]([C@H](O)CCC(O)CCCCCCCC2=C[C@H](C)OC2=O)O1` (some centres not stated) showed an Inhibition of 43%. In addition, the EC50 in assay [1] is 0.81 µg/mL (≈ 1.39 µM); in [2], 20 µg/mL (≈ 34.4 µM); in [3], 9 µg/mL (≈ 15.5 µM); in assay [4], 17.3 µg/mL (≈ 29.8 µM); in [5] it was 20 µg/mL (≈ 34.4 µM); in [6] it was > 20 µg/mL. Besides, the EC50 was > 20 µg/mL in [7], 16.8 µg/mL (≈ 28.9 µM) in assay [9], > 20 µg/mL in assay [10] and > 20 µg/mL in assay [11].
On to `CCCCCCCCCCCCCC[C@@H](O)[C@H]1CC[C@H]([C@H](O)CCCCC(O)CCCCCC(O)CC2=C[C@H](C)OC2=O)O1` (some centres not stated), for which the EC50 stood at 0.5 µg/mL (≈ 0.8 µM) in assay [1]; 12.7 µg/mL (≈ 20.3 µM) in [2]; 5.6 µg/mL (≈ 8.96 µM) in assay [3]; 9 µg/mL (≈ 14.4 µM) in assay [4]; 11.5 µg/mL (≈ 18.4 µM) in assay [5]; 16 µg/mL (≈ 25.6 µM) in assay [6]. Also, the EC50 in assay [7] was found to be 13.6 µg/mL (≈ 21.8 µM); in assay [8], 7.2 µg/mL (≈ 11.5 µM); in [9] it was 12.2 µg/mL (≈ 19.5 µM); in [10] it was 15 µg/mL (≈ 24 µM); in assay [11], 13.3 µg/mL (≈ 21.3 µM).
In assay [12], `CCCCCCCCCCCC[C@@H](O)[C@H]1CC[C@@H]([C@@H](O)CCCCC(=O)CCCCCCCC2=C[C@H](C)OC2=O)O1` [COROSSOLONE] displayed an Inhibition of 37%. Besides, the EC50 is 0.82 µg/mL (≈ 1.42 µM) in assay [1]; > 20 µg/mL in [2]; 7.9 µg/mL (≈ 13.6 µM) in assay [3]; 18 µg/mL (≈ 31.1 µM) in assay [4]; 19 µg/mL (≈ 32.8 µM) in assay [5]; > 20 µg/mL in [6]. For the same compound, the EC50 is > 20 µg/mL in [7], 13.5 µg/mL (≈ 23.3 µM) in assay [9], 18.8 µg/mL (≈ 32.5 µM) in [10] and > 20 µg/mL in assay [11].
In assay [12], `CCCCCCCC(O)C(O)CC[C@H](O)[C@@H]1CC[C@@H](CCCCCCCCCC[C@H](O)CC2=C[C@H](C)OC2=O)O1` (some centres not stated) gave an Inhibition of 27%. Also, the EC50 in [1] was 0.68 µg/mL (≈ 1.2 µM); in [2], > 20 µg/mL; in [3] it was 15.5 µg/mL (≈ 27.2 µM); in assay [4], 18 µg/mL (≈ 31.6 µM); in [5], > 20 µg/mL; in assay [6], > 20 µg/mL. Besides, the EC50 in assay [7], in assay [9], in assay [10] and in assay [11] was > 20 µg/mL each time.
